What all share (format): functional
Test [1] deals with Plasmodium falciparum. The test can be described thus: Antimalarial activity against MRA-150, chloroquine, pyrimethamine, mefloquine-resistant asexual blood stage Plasmodium falciparum Dd2 assessed as rescue at 5 uM after 72 hrs by SYBR green assay in presence of 200 uM IPP.
Test [2] has as its system Plasmodium falciparum. The test can be described thus: Antimalarial activity against MRA-150, chloroquine, pyrimethamine, mefloquine-resistant asexual blood stage Plasmodium falciparum Dd2 after 72 hrs by SYBR green assay. The following applies: Dd2, 72 h. An outline of the steps:
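Dd2 parasites were kept in O-positive human erythrocytes in RPMI 1640 with Albumax I, hypoxanthine and HEPES. Ring-stage cultures (1% hematocrit, 1% parasitemia) were given eight- or ten-point dilutions of 20 to 0.02 μM in 0.1% DMSO for 72 h at 37 °C under low O2. Growth was read by SYBR green, with uninfected-erythrocyte background and normalisation to untreated 0.1% DMSO controls. IC50 came from a four-parameter variable-slope fit, mean of ≥2 independent experiments ± S.D.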

The test system of test [3] is Plasmodium falciparum. The test can be described thus: Antimalarial activity against MRA-150, chloroquine, pyrimethamine, mefloquine-resistant asexual blood stage Plasmodium falciparum Dd2 assessed as rescue after 72 hrs by SYBR green assay in presence of 200 uM IPP. The conditions noted are these: Dd2, 72 h. An outline of the steps:
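Ring-stage Dd2 cultures (1% hematocrit, 1% parasitemia, human erythrocytes) were grown with 200 μM IPP and a 10 to 0.02 μM serial dilution for 72 h at 37 °C under reduced O2. Growth was read by SYBR green and normalised to untreated 0.1% DMSO controls. Data are the mean ± S.D. of two or more independent experiments.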

The subject of a further test is Escherichia coli. The test can be described thus: Antibacterial activity against Escherichia coli BL21(DE3) after 18 hrs by cell density meter. In outline: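 Overnight culture (37 °C, 200 rpm) diluted 100-fold into LB, grown to OD600 ~0.6, then diluted 10,000-fold; mixed 1:1 with compound prediluted in LB at 500, 250 and 125 μM; 5% DMSO final. Incubated 18 h, 37 °C, 200 rpm; growth normalized to untreated inoculum and compared with 5% DMSO vehicle; controls fosmidomycin 100 μM, uninoculated medium; three independent experiments.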

In test [4] the test system is Plasmodium falciparum. The test can be described thus: Antimalarial activity against MRA-150, chloroquine, pyrimethamine, mefloquine-resistant asexual blood stage Plasmodium falciparum Dd2 assessed as rescue at 10 uM after 72 hrs by SYBR green assay in presence of 200 uM IPP. In outline: (§1)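 Single-concentration test (10 or 20 μM) run with or without 200 μM IPP on ring-stage Dd2 cultures (1% hematocrit, 1% parasitemia) in human erythrocytes. Incubation was 72 h at 37 °C under reduced O2. Growth was read by SYBR green, with background from uninfected erythrocytes and normalisation to untreated DMSO vehicle controls.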

The subject of test [5] is Plasmodium falciparum. The test can be described thus: Antimalarial activity against MRA-150, chloroquine, pyrimethamine, mefloquine-resistant asexual blood stage Plasmodium falciparum Dd2 assessed as rescue at 2.5 uM after 72 hrs by SYBR green assay in presence of 200 uM IPP.
Test [6] deals with Plasmodium falciparum. The test can be described thus: Antimalarial activity against MRA-150, chloroquine, pyrimethamine, mefloquine-resistant asexual blood stage Plasmodium falciparum Dd2 at 20000 nM after 72 hrs by SYBR green assay. The following applies: Dd2, 72 h, read-out: GI. In outline:
as §1

For test [7], the system named is Plasmodium falciparum. The test can be described thus: Antimalarial activity against MRA-150, chloroquine, pyrimethamine, mefloquine-resistant asexual blood stage Plasmodium falciparum Dd2 assessed as rescue at 20 uM after 72 hrs by SYBR green assay in presence of 200 uM IPP. In outline: as §1
In test [8] the test system is Plasmodium falciparum. The test can be described thus: Antimalarial activity against MRA-150, chloroquine, pyrimethamine, mefloquine-resistant asexual blood stage Plasmodium falciparum Dd2 at 10000 nM after 72 hrs by SYBR green assay. The conditions noted are these: Dd2, 72 h, read-out: GI. In outline:
as §1

The source made the active and inactive calls. No cut-off for these calls is given here.

As to `O=C(O)[C@@H]1Cc2c([nH]c3ccccc23)[C@@H](c2ccc(F)cc2F)N1`, the Activity in the test on Plasmodium falciparum [1] was 100%. The IC50 with Plasmodium falciparum [2] was 780 nM; in the test with Plasmodium falciparum [3] it was greater than 10000 nM. Besides, the outcome with Escherichia coli was inactive.

In the case of `O=C(O)[C@@H]1Cc2c([nH]c3ccccc23)[C@H](c2ccc(Cl)cc2Cl)N1`, the IC50 with Plasmodium falciparum [2] is greater than 10000 nM.

Regarding `COc1ccc([C@H]2N[C@H](C(=O)O)Cc3c2[nH]c2ccccc32)c(OC)c1`, in the test with Plasmodium falciparum [2], the IC50 was greater than 20000 nM.

In the test with Plasmodium falciparum [2], `O=C(O)[C@@H]1Cc2c([nH]c3ccccc23)[C@H](c2ccccc2)N1` registered an IC50 greater than 10000 nM.

Turning to `O=C(O)[C@H]1Cc2c([nH]c3ccccc23)[C@@H](c2ccc(Cl)cc2Cl)N1`, the midpoint of inhibition in the test with Plasmodium falciparum [2], the IC50, lay at 3000 nM. In addition, the Activity in the test on Plasmodium falciparum [4] was determined as 60%.

`O=C(O)C1Cc2c([nH]c3ccccc23)C(c2ccc(Cl)cc2Cl)N1` (stereo not given): it took 210 nM to reach half-maximal inhibition in the test on Plasmodium falciparum [2] (IC50). Besides, the Activity in the test on Plasmodium falciparum [5] was found to be 100%.

Consider `O=CN(O)CCCP(=O)(O)O` [FOSMIDOMYCIN], for which the Activity in the test with Plasmodium falciparum [4] is 100%.

In the test on Plasmodium falciparum [2], `O=C(O)[C@@H]1Cc2c([nH]c3ccccc23)[C@@H](c2ccccc2Cl)N1` came in with an IC50 of 3280 nM. In addition, in the test on Plasmodium falciparum [4], the Activity stood at 60%.

For `CNC(=O)[C@@H]1Cc2c([nH]c3ccccc23)[C@@H](c2ccc(Cl)cc2C)N1`, the midpoint of inhibition in the test on Plasmodium falciparum [2], the IC50, lay at 1850 nM. For the same compound, in the test on Plasmodium falciparum [4], the Activity amounted to 50%.

The compound `O=C(NC1CCCCC1)[C@@H]1Cc2c([nH]c3ccccc23)[C@@H](c2ccc(Cl)cc2Cl)N1` displayed an IC50 in the test with Plasmodium falciparum [2] of 2830 nM. The Activity in the test with Plasmodium falciparum [4] turned out to be 0%.

In the test with Plasmodium falciparum [2], `O=C(O)[C@@H]1Cc2c([nH]c3ccccc23)[C@H](c2ccc(F)cc2F)N1` returned an IC50 greater than 20000 nM.

Take `COC(=O)[C@@H]1Cc2c([nH]c3ccccc23)[C@@H](c2ccccc2)N1`: the inhibition of growth at 20 µM in the test on Plasmodium falciparum [6] stood at 20%.

As to `O=C(O)[C@H]1Cc2c([nH]c3ccccc23)[C@H](c2ccc(Cl)cc2Cl)N1`, the IC50 with Plasmodium falciparum [2] was greater than 10000 nM.

The compound `COC(=O)[C@@H]1Cc2c([nH]c3ccccc23)[C@@H](c2ccc(Cl)cc2Cl)N1` came in with an IC50 in the test with Plasmodium falciparum [2] of 6800 nM. Besides, the Activity with Plasmodium falciparum [7] came to 20%.

Consider `O=C(O)[C@@H]1Cc2c([nH]c3ccccc23)[C@@H](c2ccc(Cl)cc2Cl)N1`, for which the IC50 is 250 nM with Plasmodium falciparum [2] and greater than 10000 nM in the test on Plasmodium falciparum [3]. Moreover, the Activity in the test on Plasmodium falciparum [5] is 100%. In addition, the result in the test with Escherichia coli was inactive.

With `CCCCNC(=O)[C@@H]1Cc2c([nH]c3ccccc23)[C@@H](c2ccc(Cl)cc2Cl)N1`, in the test with Plasmodium falciparum [8], the inhibition of growth at 10 µM stood at 80%.

Turning to `CNC(=O)[C@@H]1Cc2c([nH]c3ccccc23)[C@@H](c2ccc(C(F)(F)F)cc2C(F)(F)F)N1`, the IC50 in the test on Plasmodium falciparum [2] is greater than 10000 nM.

Take `CNC(=O)[C@@H]1Cc2c([nH]c3ccccc23)[C@@H](c2ccc(Cl)cc2Cl)N1`: the half-maximal inhibitory concentration (IC50) in the test on Plasmodium falciparum [2] is 190 nM; with Plasmodium falciparum [3], greater than 10000 nM. Besides, the Activity in the test on Plasmodium falciparum [5] was 100%. The result with Escherichia coli was inactive.

As for `Cc1ccc([C@H]2N[C@H](C(=O)O)Cc3c2[nH]c2ccccc32)c(C)c1`, in the test with Plasmodium falciparum [8], the inhibition of growth at 10 µM worked out at 70%.

Take `Cc1cc(Cl)ccc1[C@H]1N[C@H](C(=O)O)Cc2c1[nH]c1ccccc21`: the IC50 with Plasmodium falciparum [2] is 700 nM; in the test on Plasmodium falciparum [3], greater than 10000 nM. Further, in the test on Plasmodium falciparum [5], the Activity turned out to be 100%. Besides, the outcome in the test with Escherichia coli was inactive.

With `COC(=O)[C@H]1Cc2c([nH]c3ccccc23)[C@H](c2ccc(Cl)cc2Cl)N1`, the IC50 in the test on Plasmodium falciparum [2] amounted to 7700 nM. For the same compound, in the test with Plasmodium falciparum [7], the Activity is on record as 0%.

With `Cc1ccc([C@@H]2N[C@H](C(=O)O)Cc3c2[nH]c2ccccc32)c(C)c1`, in the test on Plasmodium falciparum [2], the IC50 was greater than 10000 nM.

Regarding `CC(C)NC(=O)[C@@H]1Cc2c([nH]c3ccccc23)[C@@H](c2ccc(Cl)cc2Cl)N1`, the inhibition of growth at 10 µM with Plasmodium falciparum [8] worked out at 50%.

As to `Cc1ccc([C@@H]2N[C@H](C(=O)O)Cc3c2[nH]c2ccccc32)c(Cl)c1`, in the test with Plasmodium falciparum [2], the IC50 was greater than 10000 nM.

In turn, `O=C(O)[C@@H]1Cc2c([nH]c3ccccc23)[C@@H](c2ccc(C(F)(F)F)cc2C(F)(F)F)N1` came in with an IC50 in the test with Plasmodium falciparum [2] greater than 10000 nM.

As to `NC(=O)[C@@H]1Cc2c([nH]c3ccccc23)[C@@H](c2ccc(Cl)cc2Cl)N1`, in the test with Plasmodium falciparum [2], half-maximal inhibition (IC50) was put at 1200 nM. Further, the Activity in the test on Plasmodium falciparum [4] was determined as 50%.

`CNNC(=O)[C@@H]1Cc2c([nH]c3ccccc23)[C@@H](c2ccc(Cl)cc2Cl)N1`: in the test on Plasmodium falciparum [2], half-maximal inhibition (IC50) was put at 1940 nM. Also, the Activity in the test with Plasmodium falciparum [4] was 80%.

As to `Clc1ccc(C2NCCc3c2[nH]c2ccccc32)c(Cl)c1` (racemic), the IC50 in the test on Plasmodium falciparum [2] stood at 10000 nM.

In the test on Plasmodium falciparum [2], `COc1ccc([C@H]2N[C@H](C(=O)O)Cc3c2[nH]c2ccccc32)cc1OC` showed an IC50 greater than 20000 nM.

`CNC(=O)[C@@H]1Cc2c([nH]c3ccccc23)[C@@H](c2ccc(F)cc2F)N1` showed an IC50 in the test on Plasmodium falciparum [2] of 1200 nM. For the same compound, the Activity with Plasmodium falciparum [5] was determined as 100%. For the same compound, the outcome with Escherichia coli was inactive.

On to `CNC(=O)[C@@H]1Cc2c([nH]c3ccccc23)[C@@H](c2ccc(C)cc2C)N1`, for which, in the test on Plasmodium falciparum [8], the inhibition of growth at 10 µM was 70%.

On to `Cc1ccc([C@H]2N[C@H](C(=O)O)Cc3c2[nH]c2ccccc32)c(Cl)c1`, for which the IC50 with Plasmodium falciparum [2] is 410 nM; with Plasmodium falciparum [3] it was greater than 10000 nM. Besides, the Activity in the test with Plasmodium falciparum [5] was found to be 100%. Also, the outcome in the test with Escherichia coli was inactive.

With `CNC(=O)[C@@H]1Cc2c([nH]c3ccccc23)[C@@H](c2ccc(C)cc2Cl)N1`, half-maximal inhibition with Plasmodium falciparum [2] (IC50) required 340 nM. The Activity in the test on Plasmodium falciparum [5] turned out to be 100%. Besides, the outcome in the test on Escherichia coli was inactive.

In turn, `O=C(O)[C@@H]1Cc2c([nH]c3ccccc23)[C@@H](c2ccc(Cl)cc2)N1` had an IC50 in the test with Plasmodium falciparum [2] of 1170 nM. In the test on Plasmodium falciparum [4], the Activity is 50%.

In the case of `CN1CC(=O)N2[C@H](c3ccc4c(c3)OCO4)c3[nH]c4ccccc4c3C[C@@H]2C1=O` [TADALAFIL], in the test with Plasmodium falciparum [2], the IC50 is greater than 20000 nM.

In the test on Plasmodium falciparum [2], `O=C(O)[C@@H]1Cc2c([nH]c3ccccc23)[C@@H](c2ccccc2)N1` yielded an IC50 greater than 10000 nM.

The values are drawn from ChEMBL document CHEMBL3400070, “Determination of the active stereoisomer of the MEP pathway-targeting antimalarial agent MMV008138, and initial structure-activity studies” (Bioorg Med Chem Lett, 2015).
